The results in this text go back to ChEMBL document CHEMBL1133855 (Bioorg Med Chem Lett, 2001).

One test has as its target T1, Adenosine receptor A1 (Homo sapiens, UniProt P30542).
T1 sequence (P30542 whole entry): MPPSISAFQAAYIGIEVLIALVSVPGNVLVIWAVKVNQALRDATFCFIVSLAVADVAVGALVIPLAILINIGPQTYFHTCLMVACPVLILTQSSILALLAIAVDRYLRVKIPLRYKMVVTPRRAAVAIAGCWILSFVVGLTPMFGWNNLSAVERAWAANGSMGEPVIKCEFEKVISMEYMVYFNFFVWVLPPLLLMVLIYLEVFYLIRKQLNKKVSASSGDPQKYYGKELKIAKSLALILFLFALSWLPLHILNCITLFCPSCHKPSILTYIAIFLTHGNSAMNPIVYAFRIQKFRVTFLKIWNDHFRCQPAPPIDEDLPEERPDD
As to the kind of experiment: Affinity for Adenosine A1 receptor by displacement of [3H]DPCPX from human cerebral cortex. The class given is tissue-based. In a few lines: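 Membranes from human cerebral cortex; competition against [3H]DPCPX. IC50 fitted by non-linear least squares and converted to Ki via Cheng–Prusoff; means ± SE of three experiments.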

Another test concerns the target Adenosine receptor A2a (Homo sapiens, UniProt P29274). In words: Affinity for A2a receptor by displacement of [3H]-CGS- 21680 from human striatum.
A further test concerns the target T2, Adenosine receptor A3 (Homo sapiens, UniProt P0DMS8).
T2 sequence (P0DMS8 whole entry): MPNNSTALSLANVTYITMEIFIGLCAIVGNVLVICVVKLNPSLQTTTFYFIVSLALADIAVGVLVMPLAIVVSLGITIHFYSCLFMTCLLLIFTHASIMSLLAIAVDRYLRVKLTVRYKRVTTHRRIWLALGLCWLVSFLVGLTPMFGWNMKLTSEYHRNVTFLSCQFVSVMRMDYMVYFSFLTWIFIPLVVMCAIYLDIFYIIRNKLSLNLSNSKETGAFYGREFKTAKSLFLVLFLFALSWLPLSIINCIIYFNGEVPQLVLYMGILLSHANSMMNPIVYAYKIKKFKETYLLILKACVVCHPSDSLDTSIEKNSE
As to the kind of experiment: Displacement of [125I]AB-MECA from human Adenosine A3 receptor expressed in CHO cells. Format: cell-based. For orientation: Displacement assays read how much labelled ligand stays bound in the presence of the test substance.

Where only a bound is given, the exact number is not on record here.

Adenosine receptor A2a, sequence (P29274 whole entry): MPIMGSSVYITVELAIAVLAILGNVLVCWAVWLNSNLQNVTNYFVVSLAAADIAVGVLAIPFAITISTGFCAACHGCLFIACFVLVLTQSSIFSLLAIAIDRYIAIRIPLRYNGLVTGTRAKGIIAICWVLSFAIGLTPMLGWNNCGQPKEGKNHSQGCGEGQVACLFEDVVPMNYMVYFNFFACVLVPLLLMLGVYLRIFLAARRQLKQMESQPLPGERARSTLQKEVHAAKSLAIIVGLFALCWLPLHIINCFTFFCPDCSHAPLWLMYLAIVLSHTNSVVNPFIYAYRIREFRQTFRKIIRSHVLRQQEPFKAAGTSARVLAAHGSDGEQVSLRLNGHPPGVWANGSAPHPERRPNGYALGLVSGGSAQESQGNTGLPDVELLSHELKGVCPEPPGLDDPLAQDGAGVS

For `CCNC(=O)[C@H]1OC(n2cnc3c(NCCCCCCNc4ccc([N+](=O)[O-])c5nonc45)ncnc32)[C@H](O)[C@@H]1O` (stereo not given in full), the Ki at Adenosine receptor A1 was more than 10 µM; at Adenosine receptor A2a, 6.08 µM; on Adenosine receptor A3, 0.0236 µM.

As to `CCNC(=O)[C@H]1OC(n2cnc3c(NCCCCNc4ccc([N+](=O)[O-])c5nonc45)ncnc32)[C@H](O)[C@@H]1O` (stereo not given in full), the Ki at Adenosine receptor A1 was more than 10 µM; on Adenosine receptor A2a it was more than 10 µM; on Adenosine receptor A3 it was 0.381 µM.

As for `CCNC(=O)[C@H]1OC(n2cnc3c(NCCNc4ccc([N+](=O)[O-])c5nonc45)ncnc32)[C@H](O)[C@@H]1O` (stereo not given in full), the Ki at Adenosine receptor A1 is more than 10 µM; on Adenosine receptor A2a, 6.75 µM; on Adenosine receptor A3 it was 0.0558 µM.

Regarding `CCNC(=O)[C@H]1OC(n2cnc3c(NCCCCCCCCNc4ccc([N+](=O)[O-])c5nonc45)ncnc32)[C@H](O)[C@@H]1O` (stereo not given in full), the values for the Ki on Adenosine receptor A1, at Adenosine receptor A2a and at Adenosine receptor A3 were 3.48 µM, 5.1 µM and 0.00744 µM, respectively.

`CCNC(=O)[C@H]1OC(n2cnc3c(NCCCCCCCCCCNc4ccc([N+](=O)[O-])c5nonc45)ncnc32)[C@H](O)[C@@H]1O` (stereo not given in full): the Ki on Adenosine receptor A1 was found to be 6.35 µM; on Adenosine receptor A2a it was 6.1 µM; at Adenosine receptor A3 it was 0.0281 µM.

The term Ki denotes a dissociation constant, usually derived from enzyme kinetics or from competition with a known ligand. The low end stands for a stronger hold on the target, the high end for a looser hold on the target.
